Test results published in ChEMBL document CHEMBL1128333, “Derivatives of cis-2-amino-8-hydroxy-1-methyltetralin: mixed 5-HT1A-receptor agonists and dopamine D2-receptor antagonists” (J Med Chem, 1995).

Assays:
[1] = species on record: Rattus norvegicus; experiment: Ratio of serotonin turnover (5HIAA to 5-HT) in rat brain hippocampus compared to control; type: functional
In short: (§1)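 Male Sprague–Dawley rats (260–310 g) received compound sc in 0.9% NaCl; saline controls. Rats were decapitated 35–45 min post-injection, and hippocampus and striatum were dissected and frozen. Tissue was homogenized in 0.1 M perchloric acid with α-methyl-5-hydroxytryptophan as internal standard, centrifuged and filtered, then analysed by HPLC-EC at 0.85 V (mobile phase pH 2.69, 35 °C). Values are percent of control, mean ± SEM.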

[2] = species on record: Rattus norvegicus; experiment: 5-HT content of rat hippocampus reflecting 5-HT metabolism and turnover; type: functional; set-up: concentration or dose not given beside the values; in short: as §1
[3] = species on record: Rattus norvegicus; experiment: HVA (Homovanillic acid)content of rat striatum reflecting DA metabolism and turnover; type: functional; set-up: concentration or dose not given beside the values
[4] = system: Rattus norvegicus; experiment: Flat body posture behavior was studied in rats after subcutaneous administration of 32 uM/Kg of compound; 4/4; type: functional
In short: (§2)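 Test compounds were given at 32 μmol/kg and the reference 5-HT1A agonist at 1 μmol/kg. Flat body posture, forepaw treading and hind limb abduction were each scored as absent or present. Values are animals showing the behavior out of animals tested, analysed by Fisher's exact test. Male Sprague–Dawley rats, 260–310 g.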

[5] = species on record: Rattus norvegicus; experiment: Ratio of turnover (DOPAC to DA) in rat brain striatum compared to control.; type: functional; in short: as §1
[6] = system: Rattus norvegicus; experiment: Cage leaving response was studied in rats after subcutaneous administration of 32 uM/Kg of compound; 0/4; type: functional
[7] = target: T1, 5-hydroxytryptamine receptor 1A (Rattus norvegicus, UniProt P19327); experiment: Binding affinity for 5-hydroxytryptamine 1A receptor in rat brain tissue using [3H]8-OH-DPAT as radioligand; type: tissue-based
T1 sequence (P19327 whole entry): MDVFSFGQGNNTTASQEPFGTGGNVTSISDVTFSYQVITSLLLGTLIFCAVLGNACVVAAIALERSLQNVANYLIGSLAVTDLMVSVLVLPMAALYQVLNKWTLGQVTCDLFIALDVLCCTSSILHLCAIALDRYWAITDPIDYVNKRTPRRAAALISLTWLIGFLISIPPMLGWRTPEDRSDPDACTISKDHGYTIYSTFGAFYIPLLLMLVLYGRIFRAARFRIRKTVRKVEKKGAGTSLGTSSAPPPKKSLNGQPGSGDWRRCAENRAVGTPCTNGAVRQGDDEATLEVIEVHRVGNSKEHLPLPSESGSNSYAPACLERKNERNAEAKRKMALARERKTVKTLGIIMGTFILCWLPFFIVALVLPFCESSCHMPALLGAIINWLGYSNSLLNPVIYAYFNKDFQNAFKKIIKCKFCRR
In short: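 Membranes from male Sprague–Dawley rat cortex plus hippocampus, homogenized in 50 mM Tris-HCl with 4.0 mM CaCl2 and 5.7 mM ascorbic acid, pH 7.5, and preincubated 10 min at 37 °C with 10 μM pargyline. Assay used 5 mg/mL tissue and 2 nM [3H]-8-OH-DPAT, 10 min at 37 °C. Nonspecific binding was defined with 10 μM 5-HT. Bound ligand was separated on GF/B filters and counted; data were fitted by nonlinear regression.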

[8] = system: Rattus norvegicus; experiment: Forepaw treading (FPT) behavior was studied in rats after subcutaneous administration of 32 uM/Kg of compound; 4/4; type: functional; in short: as §2
[9] = species on record: Rattus norvegicus; experiment: DOPAC (3,4-dihydroxyphenylacetic acid) content of rat striatum reflecting DA metabolism and turnover; type: functional; set-up: concentration or dose not given beside the values; in short: as §1
[10] = species on record: Rattus norvegicus; experiment: DA (dopamine) content of rat striatum reflecting DA metabolism and turnover; type: functional; in short: as §1
[11] = system: Rattus norvegicus; experiment: Change in body temperature in rats after subcutaneous administration; type: functional
In short: (§3)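 Rectal temperature was taken with an electrical thermometer, probe inserted 3.5 cm, before and 30 min after sc injection in 0.9% NaCl. Values are the change from the preinjection reading, analysed by Tukey HSD versus saline-treated rats. Male Sprague–Dawley rats, 260–310 g.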

[12] = species on record: Rattus norvegicus; experiment: 5-HIAA (5-Hydroxyindoleacetic acid) content of rat hippocampus reflecting 5-HT metabolism and turnover; type: functional; set-up: concentration or dose not given beside the values; in short: as §1
[13] = target: D(2) dopamine receptor (Homo sapiens, UniProt P14416); experiment: In vitro binding affinity towards human Dopamine receptor D2A was determined in mouse fibroblast LtK cells using [3H]raclopride; type: cell-based
D(2) dopamine receptor, sequence (P14416 whole entry): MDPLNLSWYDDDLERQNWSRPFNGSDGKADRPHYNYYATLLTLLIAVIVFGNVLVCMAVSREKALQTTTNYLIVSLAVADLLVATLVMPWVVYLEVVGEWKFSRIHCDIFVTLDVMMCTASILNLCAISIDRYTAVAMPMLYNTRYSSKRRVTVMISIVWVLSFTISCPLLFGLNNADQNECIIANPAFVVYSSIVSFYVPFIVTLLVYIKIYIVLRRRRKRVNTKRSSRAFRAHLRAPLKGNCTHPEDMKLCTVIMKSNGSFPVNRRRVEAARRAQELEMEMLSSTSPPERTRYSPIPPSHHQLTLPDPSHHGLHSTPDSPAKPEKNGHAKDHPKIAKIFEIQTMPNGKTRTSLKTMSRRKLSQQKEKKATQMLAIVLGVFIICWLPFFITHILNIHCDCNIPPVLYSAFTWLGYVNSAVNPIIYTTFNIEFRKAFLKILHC
In short: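 Membranes from Ltk− mouse fibroblasts stably expressing human D2A receptors, at 80–100 pM receptor. Buffer was 50 mM Tris-HCl, 120 mM NaCl, 5 mM KCl, 1.5 mM CaCl2, 4 mM MgCl2, 1 mM EDTA, pH 7.4. Incubation with [3H]raclopride was 60 min at 22 °C, in duplicate, with 1 μM (+)-butaclamol for nonspecific binding. Bound ligand was separated on GF/B filters; data were fitted by nonlinear regression.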

[14] = system: Rattus norvegicus; experiment: Cage leaving response was studied in rats after subcutaneous administration of 1 uM/Kg of compound; 0/7; type: functional
[15] = system: Rattus norvegicus; experiment: Forepaw treading (FPT) behavior was studied in rats after subcutaneous administration of 1 uM/Kg of compound; 7/7; type: functional; in short: as §2
[16] = system: Rattus norvegicus; experiment: Flat body posture behavior was studied in rats after subcutaneous administration of 1 uM/Kg of compound; 7/7; type: functional; in short: as §2
[17] = system: Rattus norvegicus; experiment: Change in body temperature was studied in rats upon subcutaneous administration of 1 uM/Kg of compound; type: functional; in short: as §3
[18] = system: Rattus norvegicus; experiment: Flat body posture behavior was studied in rats after subcutaneous administration of 32 uM/Kg of compound; 3/5; type: functional; in short: as §2
[19] = system: Rattus norvegicus; experiment: Forepaw treading (FPT) behavior was studied in rats after subcutaneous administration of 32 uM/Kg of compound; 0/5; type: functional
[20] = system: Rattus norvegicus; experiment: Cage leaving response was studied in rats after subcutaneous administration of 32 uM/Kg of compound; 1/5; type: functional
[21] = system: Rattus norvegicus; experiment: Forepaw treading (FPT) behavior was studied in rats after subcutaneous administration of 32 uM/Kg of compound; 0/4; type: functional; in short: as §2
[22] = system: Rattus norvegicus; experiment: Flat body posture behavior was studied in rats after subcutaneous administration of 32 uM/Kg of compound; 0/4; type: functional; in short: as §2
[23] = system: Rattus norvegicus; experiment: Cage leaving response was studied in rats after subcutaneous administration of 32 uM/Kg of compound; 1/4; type: functional
[24] = system: Rattus norvegicus; experiment: Cage leaving response was studied in rats after subcutaneous administration of 32 uM/Kg of compound; 2/5; type: functional
[25] = system: Rattus norvegicus; experiment: Flat body posture behavior was studied in rats after subcutaneous administration of 32 uM/Kg of compound; 0/5; type: functional

**Q.** With `CCCN(CCC)[C@@H]1CCc2cccc(OC)c2[C@@H]1C` as the compound, how does the Ratio [1] read?
**A.** Its Ratio is 70.

**Q.** And the Control [2]?
**A.** The Control was 108%.

**Q.** What about the Control [3] of the same compound?
**A.** The Control was 121%.

**Q.** What about the FBP [4] of the same compound?
**A.** The FBP was 4.

**Q.** What about the Ratio [5] of the same compound?
**A.** The Ratio was 151.

**Q.** What about the Cage leaving [6] of the same compound?
**A.** The Cage leaving was 0.

**Q.** What about the Ki [7] of the same compound?
**A.** The Ki was 6 nM.

**Q.** What about the FPT [8] of the same compound?
**A.** Its FPT is 4.

**Q.** What about the Control [9] of the same compound?
**A.** The Control was 134%.

**Q.** And the Control [10]?
**A.** Its Control is 89%.

**Q.** What about the “Change of body temperature” value [11] of the same compound?
**A.** Its value is -2.5 °C.

**Q.** What about the Control [12] of the same compound?
**A.** Its Control is 76%.

**Q.** And the Ki [13]?
**A.** The Ki was 33.9 nM.

**Q.** Which Control [2] does the source give for `CCCN(CCC)[C@@H]1CCc2cccc(O)c2C1` here?
**A.** Its Control is 130%.

**Q.** And the Control [3]?
**A.** Its Control is 105%.

**Q.** And the Cage leaving [14]?
**A.** The Cage leaving was 0.

**Q.** What about the FPT [15] of the same compound?
**A.** The FPT was 7.

**Q.** And the FBP [16]?
**A.** Its FBP is 7.

**Q.** And the Control [9]?
**A.** The Control was 109%.

**Q.** What about the Control [10] of the same compound?
**A.** The Control was 108%.

**Q.** And the Control [12]?
**A.** Its Control is 80%.

**Q.** And the “Change of body temperature” value [17]?
**A.** The value was -2.6 °C.

**Q.** Which results are given for `CCCN(CCC)[C@@H]1CCc2ccccc2[C@@H]1C`?
**A.** Ratio [1]: 98; Control [2]: 94%; Control [3]: 168%; Ratio [5]: 164; FBP [18]: 3; Ki [7]: 49 nM; Control [9]: 152%; Control [10]: 95%; FPT [19]: 0; Change of body temperature [11]: -0.7 °C; Control [12]: 92%; Ki [13]: 87 nM; Cage leaving [20]: 1

**Q.** `CCCN(CCC)[C@H]1CCc2cccc(OC)c2[C@H]1C` was tested. Which Ratio [1] did it give?
**A.** The Ratio was 96.

**Q.** What about the Control [2] of the same compound?
**A.** The Control was 81%.

**Q.** What about the Control [3] of the same compound?
**A.** Its Control is 53%.

**Q.** And the Ratio [5]?
**A.** Its Ratio is 69.

**Q.** What about the FPT [21] of the same compound?
**A.** The FPT was 0.

**Q.** And the FBP [22]?
**A.** Its FBP is 0.

**Q.** And the Ki [7]?
**A.** Its Ki is 285 nM.

**Q.** And the Control [9]?
**A.** The Control was 80%.

**Q.** And the Control [10]?
**A.** Its Control is 118%.

**Q.** And the Cage leaving [23]?
**A.** The Cage leaving was 1.

**Q.** What about the “Change of body temperature” value [11] of the same compound?
**A.** The value was -1.2 °C.

**Q.** What about the Control [12] of the same compound?
**A.** Its Control is 79%.

**Q.** And the Ki [13]?
**A.** The Ki was 1050 nM.

**Q.** `CCCN(CCC)[C@@H]1CCc2cccc(O)c2[C@@H]1C` was tested. Which Ratio [1] did it give?
**A.** Its Ratio is 72.

**Q.** What about the Control [2] of the same compound?
**A.** Its Control is 121%.

**Q.** What about the Control [3] of the same compound?
**A.** The Control was 196%.

**Q.** And the FBP [4]?
**A.** Its FBP is 4.

**Q.** And the Ratio [5]?
**A.** Its Ratio is 275.

**Q.** What about the Cage leaving [6] of the same compound?
**A.** The Cage leaving was 0.

**Q.** What about the FPT [8] of the same compound?
**A.** The FPT was 4.

**Q.** And the Control [9]?
**A.** Its Control is 225%.

**Q.** And the Control [10]?
**A.** The Control was 83%.

**Q.** And the “Change of body temperature” value [11]?
**A.** Its value is -0.2 °C.

**Q.** What about the Control [12] of the same compound?
**A.** Its Control is 88%.

**Q.** And the Ki [13]?
**A.** The Ki was 30 nM.

**Q.** How did the Ratio [1] turn out when `CCCN(CCC)[C@H]1CCc2cccc(C(=O)OC)c2[C@H]1C` was run?
**A.** Its Ratio is 131.

**Q.** And the Cage leaving [24]?
**A.** The Cage leaving was 2.

**Q.** What about the Control [2] of the same compound?
**A.** The Control was 86%.

**Q.** What about the Control [3] of the same compound?
**A.** The Control was 104%.

**Q.** What about the Ratio [5] of the same compound?
**A.** The Ratio was 103.

**Q.** And the FBP [25]?
**A.** The FBP was 0.

**Q.** What about the Ki [7] of the same compound?
**A.** The Ki was 417 nM.

**Q.** And the Control [9]?
**A.** Its Control is 97%.

**Q.** And the Control [10]?
**A.** The Control was 96%.

**Q.** And the FPT [19]?
**A.** Its FPT is 0.

**Q.** What about the “Change of body temperature” value [11] of the same compound?
**A.** Its value is -0.1 °C.

**Q.** And the Control [12]?
**A.** The Control was 112%.
